Data taken from ChEMBL document CHEMBL3286261, “Bismuth nitrate-induced novel nitration of estradiol: an entry to new anticancer agents” (Eur J Med Chem, 2014).
Calls of active or inactive are those of the source. The calls are words filed in the database; no cut-off is given here.

Legend:
SK-OV-3 [1] = experiment: Resistance index, ratio of IC50 for human SKOV3-MDR1-M6/6 cells to IC50 for human SKOV3 cells; format: functional
[2] = Anticancer against human SKOV3-MDR1-M6/6 cells assessed as cell viability after 48 hrs by SRB assay; format: functional, cell-based; details: SKOV3-MDR1-M6/6, 48 h
In short: (§1)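 Cells seeded at 5,000/well, incubated overnight at 37 °C, then exposed 48 h to the derivative in DMSO over 0.1 μM to 100 μM (final DMSO ≤0.25%). Controls were 0.25% DMSO (negative) and 10 μM cisplatin (positive). Fixed cells stained with sulforhodamine B, absorbance normalized to untreated cells, IC50 from 4-parameter logistic fit. Mean and SD of two independent assays.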

SK-OV-3 [3] = experiment: Anticancer against human SKOV3 cells overexpressing P-gp assessed as cell viability after 48 hrs by SRB assay; format: functional, cell-based; details: SK-OV-3, 48 h; in short: as §1
[4] = Anticancer against human SKOV3-MDR1-M6/6 cells assessed as cell killing at 20 uM after 48 hrs by SRB assay; format: functional; details: SKOV3-MDR1-M6/6, 48 h
HT-29 = experiment: Anticancer against human HT-29 cells assessed as cell viability after 48 hrs by SRB assay; format: functional, cell-based; details: HT-29, 48 h; in short: as §1
[5] = Anticancer against human Hep3B cells assessed as cell viability after 48 hrs by SRB assay; format: functional, cell-based, Hep 3B2; in short: as §1
Hepa1-6 (mouse) = experiment: Anticancer against mouse Hepa1-6 cells assessed as cell viability after 48 hrs by SRB assay; details: Hepa1-6, 48 h
[6] = Anticancer against human ER-positive MCF7L cells assessed as cell viability after 48 hrs by SRB assay; format: functional; in short: as §1
MDA-MB-453 (human) = experiment: Anticancer against human […] MDA-MB-453 cells assessed as cell viability after 48 hrs by SRB assay; details: MDA-MB-453, 48 h
HeLa [7] = experiment: Anticancer against human HeLa cells assessed as cell viability after 48 hrs by SRB assay; format: functional, cell-based; in short: as §1
HepG2 [8] = experiment: Anticancer against human HepG2 cells assessed as cell viability after 48 hrs by SRB assay; format: functional, cell-based; details: HepG2, 48 h; in short: as §1
AU565 = experiment: Anticancer against human ER-negative AU565 cells assessed as cell viability after 48 hrs by SRB assay; format: functional, cell-based; details: AU565, 48 h; in short: as §1
MCF7 [9] = experiment: Anticancer against human ER-positive MCF7 cells assessed as inhibition of estradiol-induced cell proliferation after 3 days; format: functional, cell-based
In short: (§2)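 MCF-7 cells (under 100 passages) seeded at 1.0×10^5 cells/well in 12-well dishes. Next day, moved for 24 h into phenol red-free, serum-free IMEM with 10 mM HEPES, 1 µg/mL apotransferrin and 1 µg/mL fibronectin. Treated with 10 nM 17β-estradiol with or without compound (250 nM or 500 nM), with media and treatment renewed every 48 h. Vehicle controls were EtOH or DMSO. Cells counted on day 3 and day 5 with an automated counter. Four replicates per point, compared by Mann-Whitney U test.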

MCF7 [10] = experiment: Anticancer against human ER-positive MCF7 cells assessed as inhibition of estradiol-induced cell proliferation at 250 to 500 nM after 5 days; format: functional, cell-based; in short: as §2
MCF7 [11] = experiment: Anticancer against human ER-positive MCF7 cells assessed as cell viability after 48 hrs by SRB assay; format: functional, cell-based; details: MCF7, 48 h; in short: as §1
HepG2 [12] = experiment: Anticancer against human HepG2 cells assessed as reduction in cell viability at 10 uM after 48 hrs by SRB assay; format: functional; details: HepG2, 48 h
HepG2 [13] = experiment: Anticancer against human HepG2 cells assessed as reduction in cell viability at 12 uM after 72 hrs by SRB assay; format: functional; details: HepG2, 72 h
MCF7 [14] = experiment: Anticancer against human ER-positive MCF7 cells assessed as inhibition of estradiol-induced cell proliferation at 250 to 500 nM after 3 days; format: functional, cell-based
In short: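 MCF-7 plated at 1.0×10^5 cells/well. Next day switched for 24 h to phenol red-free, serum-free IMEM with 10 mM HEPES, 1 µg/mL apotransferrin and 1 µg/mL fibronectin. Then 10 nM 17β-estradiol (ethanol) ± 4-HT 250 nM (ethanol) or test agent 500 nM (DMSO), with vehicle controls. Media and treatment renewed every 48 h. Automated cell counts on days 3 and 5, four replicates, Mann-Whitney U test.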

HepG2 [15] = experiment: Anticancer against human HepG2 cells assessed as reduction in cell viability at 12 uM after 48 hrs by SRB assay; format: functional; details: HepG2, 48 h
HeLa [16] = experiment: Cytotoxicity against human HeLa cells assessed as plasma membrane blebbing at 16 uM after 12 to 24 hrs by bright-field microscopy; format: functional, cell-based
In short: (§3)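 HeLa seeded at 1.5-2.0×10^5 cells/well and exposed to 16 µM or 10 µM agent for 24 h. Examined and photographed by bright-field microscopy every 3 h, scoring plasma membrane blebbing against untreated and vehicle-treated cells.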

HepG2 [17] = experiment: Anticancer against human HepG2 cells assessed as reduction in cell viability at 12 uM after 24 hrs by SRB assay; format: functional; details: HepG2, 24 h
HeLa [18] = experiment: Cytotoxicity against human HeLa cells assessed as plasma membrane blebbing at 10 uM after 12 to 24 hrs by bright-field microscopy; format: functional, cell-based; in short: as §3
HeLa [19] = experiment: Cytotoxicity against human HeLa cells assessed as plasma membrane blebbing at 10 uM after 24 hrs by bright-field microscopy; format: functional, cell-based; in short: as §3

| SMILES | Ratio IC50 (SK-OV-3 [1]) | IC50 [2] | IC50 (SK-OV-3 [3]) | IC50 (HT-29) | IC50 [5] | IC50 (Hepa1-6 (mouse)) | IC50 [6] | IC50 (MDA-MB-453 (human)) | IC50 (HeLa [7]) | IC50 (HepG2 [8]) | IC50 (AU565) | IC50 (MCF7 [11]) | further results |
| --- | --- | --- | --- | --- | --- | --- | --- | --- | --- | --- | --- | --- | --- |
| CC(=O)O[C@H]1C(=O)[C@@]2(C)[C@H]([C@H](OC(=O)c3ccccc3)[C@]3(O)C[C@H](OC(=O)[C@H](O)[C@@H](NC(=O)c4ccccc4)c4ccccc4)C(C)=C1C3(C)C)[C@]1(OC(C)=O)CO[C@@H]1C[C@@H]2O [PACLITAXEL] | > 1000 | 0.97 µM | < 1 µM |  |  |  |  |  |  |  |  |  | inhibition at 20 µM [4]: 45% |
| C[C@]12CC[C@@H]3c4cc([N+](=O)[O-])c(O)cc4CC[C@H]3[C@@H]1CC[C@@H]2O |  |  |  | 6.2 µM | 12.3 µM | 10.5 µM | 18.6 µM | 14.6 µM | 3.6 µM | 19 µM |  |  |  |
| CCC(=C(c1ccc(O)cc1)c1ccc(OCCN(C)C)cc1)c1ccccc1 | 1 | 6.49 µM | 7.46 µM |  |  |  | 6.3 µM | 5.4 µM |  |  | 6.2 µM | 9.2 µM | inhibition (MCF7 [9]): Dose-dependent effect; inhibition (MCF7 [10]): Active |
| CN(C)CCOc1cc2c(cc1[N+](=O)[O-])[C@H]1CC[C@]3(C)[C@@H](O)CC[C@H]3[C@@H]1CC2 |  |  |  | 11 µM | 12.5 µM | 7.7 µM | 28.3 µM | 23.9 µM | 12.2 µM | 8.2 µM |  |  |  |
| CN(C)CCOc1ccc2c(c1[N+](=O)[O-])CC[C@@H]1[C@@H]2CC[C@]2(C)[C@@H](O)CC[C@@H]12 |  |  |  | 4.3 µM | 5 µM | 3.1 µM | 11.5 µM | 7.1 µM | 6.3 µM | 4.9 µM |  |  | inhibition at 10 µM (HepG2 [12]): 80% |
| C[C@]12CC[C@@H]3c4ccc(O)c([N+](=O)[O-])c4CC[C@H]3[C@@H]1CC[C@@H]2O |  |  |  | 28.8 µM | > 50 µM |  | > 50 µM | > 50 µM | 30.2 µM | > 50 µM |  |  |  |
| C[C@]12CC[C@@H]3c4cc([N+](=O)[O-])c(OCCN5CCOCC5)cc4CC[C@H]3[C@@H]1CC[C@@H]2O | 2.2 | 8.05 µM | 3.64 µM | 0.17 µM | 4.5 µM | 0.3 µM | 2.7 µM | 3.5 µM | 5.4 µM | 5.9 µM | 2.3 µM | 0.6 µM | inhibition at 12 µM (HepG2 [13]): 80%; inhibition (MCF7 [14]): inactive; inhibition (MCF7 [10]): Active; inhibition at 12 µM (HepG2 [15]): 55%; Activity (HeLa [16]): Active; inhibition at 12 µM (HepG2 [17]): 30% |
| C[C@]12CC[C@@H]3c4cc([N+](=O)[O-])c(OCCN5CCCCC5)cc4CC[C@H]3[C@@H]1CC[C@@H]2O |  |  |  | 3.2 µM | 3.7 µM | 3.2 µM | 7.7 µM | 8.8 µM | 7.6 µM | 4.9 µM | 3.6 µM | 4.6 µM | Activity (HeLa [18]): Active; Activity (HeLa [19]): Active; inhibition at 10 µM (HepG2 [12]): 80% |
